ChEMBL document CHEMBL3400072, “Synthesis, biological evaluation and docking analysis of a new series of methylsulfonyl and sulfamoyl acetamides and ethyl acetates as potent COX-2 inhibitors” (Bioorg Med Chem, 2015)
Active and inactive are the calls of the source. The calls are words filed in the database; no cut-off is given here.

Columns and labels:
[1] = target: T1, Prostaglandin G/H synthase 2 (Homo sapiens) (UniProt P35354); settings: at 10 µM
T1 sequence (whole entry): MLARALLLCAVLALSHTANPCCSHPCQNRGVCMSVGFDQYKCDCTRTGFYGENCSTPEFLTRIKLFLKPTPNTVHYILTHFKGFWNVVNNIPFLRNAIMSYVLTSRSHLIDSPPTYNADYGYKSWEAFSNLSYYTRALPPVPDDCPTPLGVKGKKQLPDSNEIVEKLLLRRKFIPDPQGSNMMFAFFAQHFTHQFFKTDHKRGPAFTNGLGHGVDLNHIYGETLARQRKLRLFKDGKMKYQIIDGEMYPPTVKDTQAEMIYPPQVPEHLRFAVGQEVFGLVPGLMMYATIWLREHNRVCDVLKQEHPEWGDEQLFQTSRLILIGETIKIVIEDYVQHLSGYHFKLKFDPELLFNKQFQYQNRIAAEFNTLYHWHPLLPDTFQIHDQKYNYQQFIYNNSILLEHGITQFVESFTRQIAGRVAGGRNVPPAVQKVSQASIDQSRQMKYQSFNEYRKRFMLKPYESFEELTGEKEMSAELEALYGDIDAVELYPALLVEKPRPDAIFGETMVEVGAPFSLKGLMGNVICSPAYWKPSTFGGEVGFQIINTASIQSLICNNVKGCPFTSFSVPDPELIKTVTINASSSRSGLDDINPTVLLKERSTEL

[2] = tested on: Mus musculus; assay: Analgesic activity in Swiss albino mouse model assessed as reduction of acetic acid-induced writhes at 30 mg/kg, po administered 30 mins prior to acetic acid challenge measured after 5 mins for 10 mins relative to vehicle-treated control; format: functional; set-up: scale not given: the % may be the effect or the level left
Method in brief: (§1)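 Male Swiss albino mice (23–25 g), standard diet and water ad libitum, 23 °C, 12 h light/dark cycle. Oral dosing (1–40 mg/kg range), with carboxymethylcellulose (CMC) as vehicle, 30 min before ip injection of 0.6% acetic acid (10 mL/kg). Stretching movements counted for 10 min, beginning 5 min after acetic acid. Results given as writhe count and % reduction versus vehicle-treated mice.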

[3] = tested on: Mus musculus; assay: Analgesic activity in Swiss albino mouse model assessed as reduction of acetic acid-induced writhes at 3 mg/kg, po administered 30 mins prior to acetic acid challenge measured after 5 mins for 10 mins relative to vehicle-treated control; format: functional; set-up: scale not given: the % may be the effect or the level left
Method in brief: as §1

[4] = tested on: Mus musculus; assay: Analgesic activity in Swiss albino mouse model assessed as reduction of acetic acid-induced writhes at 10 mg/kg, po administered 30 mins prior to acetic acid challenge measured after 5 mins for 10 mins relative to vehicle-treated control; format: functional; set-up: scale not given: the % may be the effect or the level left
Method in brief: as §1

[5] = tested on: Mus musculus; assay: Analgesic activity in Swiss albino mouse model assessed as reduction of acetic acid-induced writhes at 40 mg/kg, po administered 30 mins prior to acetic acid challenge measured after 5 mins for 10 mins relative to vehicle-treated control; format: functional; set-up: scale not given: the % may be the effect or the level left
Method in brief: as §1

[6] = tested on: Mus musculus; assay: Analgesic activity in Swiss albino mouse model assessed as reduction of acetic acid-induced writhes at 20 mg/kg, po administered 30 mins prior to acetic acid challenge measured after 5 mins for 10 mins relative to vehicle-treated control; format: functional; set-up: scale not given: the % may be the effect or the level left
Method in brief: as §1

[7] = target: T2, Prostaglandin G/H synthase 2 (Homo sapiens, UniProt P35354); assay: Inhibition of human recombinant COX2 using […] as substrate after 10 mins by EIA
T2 sequence (P35354 whole entry): T1 sequence (whole entry)

[8] = target: T3, Prostaglandin G/H synthase 1 (Ovis aries) (UniProt P05979); settings: at 10 µM
T3 sequence (whole entry): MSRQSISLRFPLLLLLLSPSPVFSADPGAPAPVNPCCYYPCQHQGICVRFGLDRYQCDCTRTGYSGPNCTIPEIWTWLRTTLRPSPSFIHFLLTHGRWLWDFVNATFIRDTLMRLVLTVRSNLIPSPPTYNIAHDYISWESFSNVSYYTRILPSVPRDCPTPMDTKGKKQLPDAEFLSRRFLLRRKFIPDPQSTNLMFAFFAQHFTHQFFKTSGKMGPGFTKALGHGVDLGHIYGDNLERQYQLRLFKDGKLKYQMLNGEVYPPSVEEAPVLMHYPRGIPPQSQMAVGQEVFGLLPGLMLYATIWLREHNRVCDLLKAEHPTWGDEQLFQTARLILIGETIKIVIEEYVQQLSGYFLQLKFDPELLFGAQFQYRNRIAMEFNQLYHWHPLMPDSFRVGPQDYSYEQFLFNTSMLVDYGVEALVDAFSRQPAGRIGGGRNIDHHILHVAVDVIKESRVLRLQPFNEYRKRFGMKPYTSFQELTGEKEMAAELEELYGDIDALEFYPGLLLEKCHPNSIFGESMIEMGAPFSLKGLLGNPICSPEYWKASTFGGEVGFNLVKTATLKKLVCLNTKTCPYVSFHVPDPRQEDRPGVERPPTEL

[9] = tested on: Mus musculus; assay: Analgesic activity in po dosed Swiss albino mouse model assessed as reduction of acetic acid-induced writhes administered 30 mins prior to acetic acid challenge measured after 5 mins for 10 mins relative to vehicle-treated control; format: functional, organism-based
Method in brief: as §1

CCCNC(=O)Cc1cc(-c2ccc(S(N)(=O)=O)cc2)n(-c2ccc(F)cc2)c1C
inhibition [1]: 62% | Activity [2]: 39.1% | Activity [3]: 3.9% | Activity [4]: 8.3%

Cc1c(CC(=O)O)cc(-c2ccc(S(N)(=O)=O)cc2)n1-c1cccc(F)c1
inhibition [1]: 65% | Activity [4]: 9.5%

Cc1ccc(-c2cc(C(F)(F)F)nn2-c2ccc(S(N)(=O)=O)cc2)cc1 [CELECOXIB]
Activity [4]: 57.4%

Cc1c(CC(=O)O)cc(-c2ccc(S(N)(=O)=O)cc2)n1-c1ccc(F)cc1
inhibition [1]: 65% | Activity [5]: 49.1% | Activity [4]: 16.9% | Activity [6]: 33.1%

Cc1c(CC(=O)NC(C)C)cc(-c2ccc(S(N)(=O)=O)cc2)n1-c1ccc(F)cc1
inhibition [1]: 48% | Activity [2]: 43.7% | Activity [3]: 16.1% | Activity [4]: 36.5%

Cc1c(CC(=O)NC(C)C)cc(-c2ccc(S(N)(=O)=O)cc2)n1-c1cccc(F)c1
inhibition [1]: 49% | Activity [2]: 31.6% | Activity [3]: 11.5% | Activity [4]: 29.3%

CCOC(=O)Cc1cc(-c2ccc(S(N)(=O)=O)cc2)n(-c2ccc(F)cc2)c1C
inhibition [1]: 82% | Activity [5]: 62.3% | IC50 [7]: 1.07 µM | inhibition [8]: inactive | Activity [9]: Dose-dependent effect | Activity [4]: 10.4% | Activity [6]: 24.8%

CCCNC(=O)Cc1cc(-c2ccc(S(C)(=O)=O)cc2)n(-c2cccc(F)c2)c1C
inhibition [1]: 43% | Activity [2]: 9.9% | Activity [4]: 12.2%

Cc1c(CC(=O)NC(C)C)cc(-c2ccc(S(C)(=O)=O)cc2)n1-c1cccc(F)c1
inhibition [1]: 74% | Activity [2]: 25.3% | IC50 [7]: 7 µM | Activity [4]: 3.6%

CCCNC(=O)Cc1cc(-c2ccc(S(N)(=O)=O)cc2)n(-c2cccc(F)c2)c1C
inhibition [1]: 96% | Activity [2]: 12.2% | IC50 [7]: 5.78 µM | inhibition [8]: inactive

CCOC(=O)Cc1cc(-c2ccc(S(N)(=O)=O)cc2)n(-c2cccc(F)c2)c1C
inhibition [1]: 89% | Activity [2]: 33.5% | IC50 [7]: 0.92 µM | inhibition [8]: inactive | Activity [4]: 26%

CCCNC(=O)Cc1cc(-c2ccc(S(C)(=O)=O)cc2)n(-c2ccc(F)cc2)c1C
inhibition [1]: 65% | Activity [3]: 10.2% | Activity [4]: 29.9%

Cc1c(CC(=O)NC(C)C)cc(-c2ccc(S(C)(=O)=O)cc2)n1-c1ccc(F)cc1
inhibition [1]: 95% | Activity [2]: 48.7% | IC50 [7]: 4.91 µM | inhibition [8]: 36% | Activity [4]: 12.2%
